Experimental data as given in ChEMBL document CHEMBL1156267, “Studies of the synthesis of all stereoisomers of MG-132 proteasome inhibitors in the tumor targeting approach” (J Med Chem, 2010).
Active and inactive are the calls of the source. The calls are words filed in the database; no cut-off is given here. Square brackets hold non-standard residues; d marks the D form. Peptide text beside a SMILES is read from it. * marks the point of attachment. 1Nal = N[C@@H](Cc1cccc2ccccc12)C(=O)O; 2Nal = N[C@@H](Cc1ccc2ccccc2c1)C(=O)O; Cbz = O=C(OCc1ccccc1)*

Key:
[1] = Inhibition of 20S proteasome from human erythrocyte
Method in brief: (§1)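 Substrates were Suc-Leu-Leu-Val-Tyr-AMC (chymotrypsin-like), Ac-Arg-Leu-Arg-AMC (trypsin-like) and Z-Leu-Leu-Glu-βNA (PGPH). Hydrolysis was read by fluorescence at ex 355 / em 460 nm against DMSO solvent controls.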

[2] = Inhibition of peptidylglutamyl peptide hydrolyzing-like activity of 20S proteasome from human erythrocyte; method in brief: as §1
[3] = Inhibition of trypsin-like activity of 20S proteasome from human erythrocyte; method in brief: as §1
[4] = Inhibition of chymotrypsin-like activity of 20S proteasome from human erythrocyte; method in brief: as §1
EMT6 [5] = assay: Inhibition of proteasome in mouse EMT6 cell lysate assessed as cleavage of Suc-leu-leu-val-Tyr-AMC at 1000 nM after 60 mins; design: scale not given: the % may be the effect or the level left
EMT6 [6] = assay: Inhibition of proteasome in mouse EMT6 cell lysate assessed as cleavage of Suc-leu-leu-val-Tyr-AMC at 100 nM after 60 mins; design: scale not given: the % may be the effect or the level left
EMT6 [7] = assay: Inhibition of proteasome in mouse EMT6 cell lysate assessed as cleavage of Suc-leu-leu-val-Tyr-AMC at 1000 nM after 30 mins; design: scale not given: the % may be the effect or the level left
EMT6 [8] = assay: Inhibition of proteasome in mouse EMT6 cell lysate assessed as cleavage of Suc-leu-leu-val-Tyr-AMC at 100 nM after 30 mins; design: scale not given: the % may be the effect or the level left
J558L [9] = assay: Inhibition of proteasome in mouse J558L cell lysate assessed as cleavage of Suc-leu-leu-val-Tyr-AMC at 1000 nM after 60 mins; design: scale not given: the % may be the effect or the level left
J558L [10] = assay: Inhibition of proteasome in mouse J558L cell lysate assessed as cleavage of Suc-leu-leu-val-Tyr-AMC at 1000 nM after 30 mins; design: scale not given: the % may be the effect or the level left
J558L [11] = assay: Inhibition of proteasome in mouse J558L cell lysate assessed as cleavage of Suc-leu-leu-val-Tyr-AMC at 1000 nM after 15 mins; design: scale not given: the % may be the effect or the level left
J558L [12] = assay: Inhibition of proteasome in mouse J558L cell lysate assessed as cleavage of Suc-leu-leu-val-Tyr-AMC at 100 nM after 30 mins; design: scale not given: the % may be the effect or the level left
EMT6 [13] = assay: Inhibition of proteasome in mouse EMT6 cell lysate assessed as cleavage of Suc-leu-leu-val-Tyr-AMC at 1000 nM after 15 mins; design: scale not given: the % may be the effect or the level left
J558L [14] = assay: Inhibition of proteasome in mouse J558L cell lysate assessed as cleavage of Suc-leu-leu-val-Tyr-AMC at 100 nM after 60 mins; design: scale not given: the % may be the effect or the level left
J558L [15] = assay: Inhibition of proteasome in mouse J558L cell lysate assessed as cleavage of Suc-leu-leu-val-Tyr-AMC at 100 nM after 15 mins; design: scale not given: the % may be the effect or the level left
EMT6 [16] = assay: Inhibition of proteasome in mouse EMT6 cell lysate assessed as cleavage of Suc-leu-leu-val-Tyr-AMC at 100 nM after 15 mins; design: scale not given: the % may be the effect or the level left
EMT6 [17] = assay: Cytotoxicity against mouse EMT6 cells after 24 hrs by crystal violet staining
J558L [18] = assay: Cytotoxicity against mouse J558L cells after 24 hrs by MTT assay; type: functional, cell-based
Method in brief: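 Murine J558L myeloma cells grown in RPMI-1640 with 10% heat-inactivated FCS, antibiotics, 2-mercaptoethanol and 2 mM L-glutamine. Cells were seeded at 3 × 10³ per well and compounds were added the next day. MTT at 1 mg/mL was present for the last 4 h. Cells were lysed in SDS/DMF buffer at pH 4.7 overnight and read at 570 nm. Viability is (A_e − A_b)×100/(A_c − A_b), relative to medium-only cultures.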

Compound | Ki [1] [nM] | IC50 [2] [µM] | IC50 [3] [µM] | IC50 [4] [µM] | Activity (EMT6 [5]) [%] | Activity (EMT6 [6]) [%] | Activity (EMT6 [7]) [%] | Activity (EMT6 [8]) [%] | Activity (J558L [9]) [%] | Activity (J558L [10]) [%] | Activity (J558L [11]) [%] | Activity (J558L [12]) [%] | Activity (EMT6 [13]) [%] | Activity (J558L [14]) [%] | Activity (J558L [15]) [%] | Activity (EMT6 [16]) [%] | Activity (EMT6 [17]) | Activity (J558L [18])
CC(C)C[C@H](NC(=O)[C@H](Cc1ccccc1)NC(=O)c1cnccn1)B(O)O [BORTEZOMIB] | 0.62 | – | – | – | – | – | – | – | – | – | – | – | – | – | – | – | – | –
CC(C)CC(NC(=O)[C@H](CC(C)C)NC(=O)OCc1ccccc1)C(=O)N[C@@H](C=O)CC(C)C (stereo in doubt; (-)) [listing 1 of 2 here] | – | 22.8 | 91.3 | 0.97 | – | – | – | – | – | – | – | – | – | – | – | – | – | –
CC(C)CC(NC(=O)[C@@H](CC(C)C)NC(=O)OCc1ccccc1)C(=O)N[C@H](C=O)CC(C)C (single isomer, unassigned; (+)) [listing 1 of 2 here] | – | > 100 | > 100 | > 100 | – | – | – | – | – | – | – | – | – | – | – | – | – | –
CC(C)CC(NC(=O)[C@H](CC(C)C)NC(=O)OCc1ccccc1)C(=O)N[C@@H](C=O)CC(C)C (stereo in doubt; (+)) [listing 1 of 2 here] | – | > 100 | > 100 | > 100 | – | – | – | – | – | – | – | – | – | – | – | – | – | –
CC(C)C[C@H](C=O)NC(=O)[C@@H](CC(C)C)NC(=O)[C@@H](CC(C)C)NC(=O)OCc1ccccc1 | – | 11.3 | > 100 | 9.81 | 78 | 91 | 70 | 90 | 71 | 66 | 58 | 89 | 62 | 89 | 87 | 90 | – | –
CC(C)C[C@@H](C=O)NC(=O)[C@H](CC(C)C)NC(=O)[C@H](CC(C)C)NC(=O)OCc1ccccc1 (stereo in doubt; 2) [MG-132] | 4 | 5.7 | 104 | 0.89 | – | – | – | – | – | – | – | – | – | – | – | – | – | –
CC(C)CC(NC(=O)[C@@H](CC(C)C)NC(=O)OCc1ccccc1)C(=O)N[C@H](C=O)CC(C)C (single isomer, unassigned; (+)) [listing 2 of 2 here] | – | – | – | – | 99 | 95 | 100 | 95 | 121 | 117 | 114 | 118 | 104 | 123 | 115 | 97 | – | –
CC(C)C[C@@H](C=O)NC(=O)[C@H](Cc1cccc2ccccc12)NC(=O)[C@H](Cc1ccc2ccccc2c1)NC(=O)OCc1ccccc1 (Cbz-[2Nal]-[1Nal]-Leu-aldehyde) | 0.015 | – | – | – | – | – | – | – | – | – | – | – | – | – | – | – | – | –

Second part, led by results:

Ki [1] [nM] | IC50 [2] [µM] | IC50 [3] [µM] | IC50 [4] [µM] | Activity (EMT6 [5]) [%] | Activity (EMT6 [6]) [%] | Activity (EMT6 [7]) [%] | Activity (EMT6 [8]) [%] | Activity (J558L [9]) [%] | Activity (J558L [10]) [%] | Activity (J558L [11]) [%] | Activity (J558L [12]) [%] | Activity (EMT6 [13]) [%] | Activity (J558L [14]) [%] | Activity (J558L [15]) [%] | Activity (EMT6 [16]) [%] | Compound | Activity (EMT6 [17]) | Activity (J558L [18])
– | – | – | – | 53 | 91 | 46 | 91 | 77 | 64 | 55 | 93 | 44 | 94 | 92 | 95 | CC(C)CC(NC(=O)[C@H](CC(C)C)NC(=O)OCc1ccccc1)C(=O)N[C@@H](C=O)CC(C)C (stereo in doubt; (-)) [listing 2 of 2 here] | – | –
– | 2.95 | 34.4 | 0.22 | 13 | 31 | 7 | 22 | 38 | 21 | 11 | 36 | 5 | 50 | 25 | 17 | CC(C)C[C@@H](C=O)NC(=O)[C@@H](CC(C)C)NC(=O)[C@H](CC(C)C)NC(=O)OCc1ccccc1 | inactive | inactive
– | > 100 | > 100 | > 100 | – | – | – | – | 99 | 96 | 102 | 110 | – | 112 | 100 | – | CC(C)C[C@H](NC(=O)[C@@H](CC(C)C)NC(=O)OCc1ccccc1)C(=O)N[C@@H](C=O)CC(C)C | – | –
– | – | – | – | 19 | 35 | 14 | 25 | 44 | 25 | 15 | 44 | 12 | 60 | 32 | 20 | CC(C)C[C@@H](C=O)NC(=O)[C@H](CC(C)C)NC(=O)[C@H](CC(C)C)NC(=O)OCc1ccccc1 (stereo in doubt; 2) | – | –
– | > 100 | > 100 | 5.46 | – | – | – | – | – | – | – | – | – | – | – | – | CC(C)C[C@@H](C=O)NC(=O)[C@H](CC(C)C)NC(=O)[C@H](CC(C)C)NC(=O)OCc1ccccc1 (stereo in doubt) [MG-132] | – | –
– | – | – | – | 67 | 84 | 61 | 85 | 53 | 40 | 30 | 77 | 61 | 82 | 71 | 87 | CC(C)CC(NC(=O)[C@@H](CC(C)C)NC(=O)OCc1ccccc1)C(=O)N[C@H](C=O)CC(C)C (stereo in doubt) [listing 1 of 2 here] | – | –
– | – | – | – | 106 | 99 | 111 | 103 | 106 | 106 | 107 | 105 | 118 | 107 | 104 | 110 | CC(C)CC(NC(=O)[C@H](CC(C)C)NC(=O)OCc1ccccc1)C(=O)N[C@@H](C=O)CC(C)C (stereo in doubt; (+)) [listing 2 of 2 here] | – | –
– | 17.2 | – | 1.79 | – | – | – | – | – | – | – | – | – | – | – | – | CC(C)CC(NC(=O)[C@@H](CC(C)C)NC(=O)OCc1ccccc1)C(=O)N[C@H](C=O)CC(C)C (stereo in doubt) [listing 2 of 2 here] | – | –
– | – | – | – | 50 | 86 | 37 | 77 | 74 | 72 | 71 | 91 | 29 | 95 | 84 | 71 | CC(C)C[C@@H](C=O)NC(=O)[C@H](CC(C)C)NC(=O)[C@H](CC(C)C)NC(=O)OCc1ccccc1 (stereo in doubt) | – | –
